In ChEMBL document CHEMBL1629542, “Epigallocatechin gallate inactivates clinical isolates of herpes simplex virus” (Antimicrob Agents Chemother, 2008) one finds Activity, FC and IC99 data, which are given here for 1 compound.

SMILES strings stand for the structures. The source made the active and inactive calls. The rule behind the calls is not given here.

For assay [1], the system named is Human alphaherpesvirus 1. Description: Antiviral activity against Human herpesvirus 1 isolate P56 infected in African green monkey vero cells assessed as reduction in viral titer at 100 uM. In kind it is functional, organism-based. The essentials: (§1)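 Laboratory HSV-1 F1 or patient-swab HSV-1 isolates were prepared as clarified Vero supernatants. They were incubated 1 h with a range of EGCG concentrations in RPMI 1640/1% FCS at pH 7.4. Titres were determined on Vero cells by 5-day CPE endpoint (Reed-Muench). IC99 was read graphically as 99% titre drop from untreated; mean ± SD, three experiments.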

In assay [2] the test system is Human alphaherpesvirus 2. Description: Antiviral activity against Human herpesvirus 2 isolate P27 infected in African green monkey CV1 cells assessed as log reduction viral titer at 50 uM. In kind it is functional, CV-1. Summed up:
(§2)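 HSV-2 (clinical swab isolates or strain 333) was grown in CV-1 cells and used as clarified supernatant. Virus was exposed to graded EGCG for 1 h in RPMI 1640 with 1% FCS, pH 7.4. Tenfold dilutions were titrated on CV-1 cells, three wells each, 5 days at 37°C, scoring CPE. TCID50 was calculated by Reed-Muench. IC99 was read graphically as 99% titer drop from the zero-concentration titer. Mean of three experiments.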

The test system of assay [3] is Human alphaherpesvirus 1. Nature of the assay: Antiviral activity against Human herpesvirus 1 isolate P42 infected in African green monkey vero cells assessed as reduction in viral titer. Type of assay: functional, organism-based. Conditions: Human alphaherpesvirus 1, isolate P42, Vero. The essentials: as §1
In assay [4] the test system is Human alphaherpesvirus 1. Description: Antiviral activity against Human herpesvirus 1 isolate P56 infected in African green monkey vero cells assessed as log reduction in viral titer at 100 uM within 10 mins. In kind it is functional. The essentials:
(§3)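 In the time course, HSV-1 clinical isolates (clarified Vero supernatants) were exposed to 100 μM EGCG for varying times up to 60 min. Residual infectivity was then titrated on Vero cells by 5-day CPE endpoint with Reed-Muench calculation. Mean ± SD of three separate experiments.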

Assay [5] has as its system Human alphaherpesvirus 1. Description: Antiviral activity against Human herpesvirus 1 isolate P25 infected in African green monkey vero cells assessed as log reduction in viral titer at 50 uM. In kind it is functional. The essentials:
as §1

The test system of assay [6] is Human alphaherpesvirus 1. Description: Antiviral activity against Human herpesvirus 1 isolate P15 infected in African green monkey vero cells assessed as log reduction in viral titer at 50 uM. Type of assay: functional. Summed up: as §1
Assay [7] deals with Human alphaherpesvirus 1. Description: Antiviral activity against Human herpesvirus 1 isolate P38 infected in African green monkey vero cells assessed as reduction in viral titer. Type of assay: functional, organism-based. Conditions: Human alphaherpesvirus 1, isolate P38, Vero. Summed up: as §1
In assay [8] the test system is Human alphaherpesvirus 1. Nature of the assay: Antiviral activity against Human herpesvirus 1 isolate P15 infected in African green monkey vero cells assessed as log reduction in viral titer at 100 uM after 40 to 60 mins. Type of assay: functional. The essentials:
as §3

In assay [9] the test system is Human alphaherpesvirus 2. Description: Antiviral activity against Human herpesvirus 2 isolate P11 infected in African green monkey CV1 cells. In kind it is functional, organism-based. Conditions: Human alphaherpesvirus 2, isolate P11, CV-1. The essentials: (§4)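 HSV-2 patient-swab isolates were grown as clarified CV-1 supernatants and incubated 1 h with a range of EGCG concentrations (RPMI 1640/1% FCS, pH 7.4). They were titrated on CV-1 cells from 10-fold dilutions by 5-day CPE at 37°C, with Reed-Muench TCID50. IC99 was derived graphically as 99% reduction from zero-drug titre; mean ± SD, three experiments.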

Assay [10] relates to Human alphaherpesvirus 2. Nature of the assay: Antiviral activity against Human herpesvirus 2 isolate P47 infected in African green monkey CV1 cells assessed as log reduction viral titer at 50 uM. In kind it is functional, CV-1. The essentials: as §2
Assay [11] deals with Human alphaherpesvirus 1. Description: Binding affinity to Envelope glycoprotein B in Human herpesvirus 1 F1 assessed as macromolecular complex formation by SDS-PAGE. Summed up: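 Purified HSV-1 gB or gD (500 to 700 μg/ml) was incubated with EGCG (250 μg/ml; 545 μM) in 0.1 M potassium phosphate, pH 7.0, at 35°C for 24 h. Products were denatured at 50°C for 15 min in sample buffer and run on 6.5% SDS-PAGE. Bands were stained with Coomassie blue to detect higher-molecular-weight complexes.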

Assay [12] has as its system Human alphaherpesvirus 1. Description: Antiviral activity against Human herpesvirus 1 isolate P25 infected in African green monkey vero cells assessed as reduction in viral titer. In kind it is functional, organism-based. Conditions: Human alphaherpesvirus 1, isolate P25, Vero. Summed up:
as §1

The test system of assay [13] is Human alphaherpesvirus 1. Description: Antiviral activity against Human herpesvirus 1 isolate P32 infected in African green monkey vero cells assessed as log reduction in viral titer at 100 uM within 20 mins. Type of assay: functional. The essentials: as §3
In assay [14] the test system is Human alphaherpesvirus 2. Description: Antiviral activity against Human herpesvirus 2 strain 333 infected in African green monkey CV1 cells assessed as log reduction in viral titer at 100 uM. In kind it is functional, CV-1. Summed up: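 Lab strain HSV-2 333 was grown and titrated either in CV-1 cells or in Vero cells. Virus was incubated with 100 μM EGCG for 60 min, then titrated as tenfold dilutions for 5 days at 37°C with CPE scoring. Reed-Muench TCID50 of treated versus control virus gave the titer decrease. Mean of three experiments.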

In assay [15] the test system is Human alphaherpesvirus 1. Nature of the assay: Antiviral activity against Human herpesvirus 1 F1 assessed as damage of viral particle at 100 uM after 2 hrs by electron microscopy. Type of assay: functional, organism-based.
In assay [16] the test system is Human alphaherpesvirus 1. Nature of the assay: Antiviral activity against Human herpesvirus 1 isolate P15 infected in African green monkey vero cells assessed as reduction in viral titer at 100 uM. Type of assay: functional, organism-based. Summed up:
as §1

Assay [17] concerns Human alphaherpesvirus 2. Nature of the assay: Antiviral activity against Human herpesvirus 2 isolate P22 infected in African green monkey CV1 cells. The settings on record: Human alphaherpesvirus 2, isolate P22, CV-1. In kind it is functional, organism-based. Summed up:
as §2

Assay [18] concerns Human alphaherpesvirus 2. Nature of the assay: Antiviral activity against Human herpesvirus 2 isolate P2 infected in African green monkey CV1 cells assessed as log reduction in viral titer at 12.5 uM. In kind it is functional, CV-1. The essentials:
as §2

Assay [19] deals with Human alphaherpesvirus 2. Description: Antiviral activity against Human herpesvirus 2 isolate P22 infected in African green monkey CV1 cells assessed as log reduction in viral titer at 100 uM within 10 mins. In kind it is functional, CV-1. The essentials: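 Time course: clarified CV-1 supernatant of HSV-2 (clinical isolates or strain 333) was exposed to 100 μM EGCG for increasing times. It was then titrated by tenfold dilution on CV-1 cells, three wells per dilution, for 5 days at 37°C with CPE read-out. Reed-Muench TCID50 was compared with the untreated titer. Mean of three separate experiments.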

The test system of assay [20] is Human alphaherpesvirus 1. Description: Antiviral activity against Human herpesvirus 1 isolate P15 infected in African green monkey vero cells assessed as log reduction in viral titer at 100 uM after 30 mins. Type of assay: functional. The essentials: as §3
Assay [21] deals with Human alphaherpesvirus 2. Description: Antiviral activity against Human herpesvirus 2 isolate P22 infected in African green monkey CV1 cells assessed as log reduction viral titer at 50 uM. In kind it is functional, CV-1. Summed up: as §2
Assay [22] concerns Human alphaherpesvirus 2. Nature of the assay: Antiviral activity against Human herpesvirus 2 isolate P2 infected in African green monkey CV1 cells assessed as log reduction viral titer at 12.5 ug/ml. In kind it is functional, CV-1. The essentials:
as §2

Assay [23] concerns Human alphaherpesvirus 2. Nature of the assay: Antiviral activity against Human herpesvirus 2 isolate P11 infected in African green monkey CV1 cells assessed as log reduction viral titer at 50 uM. In kind it is functional, CV-1. Summed up:
as §4

The test system of assay [24] is Human alphaherpesvirus 1. Description: Antiviral activity against Human herpesvirus 1 F1 assessed as decrease in labeled gB envelope glycoprotein at 100 uM after 2 hrs by electron microscopy. Type of assay: functional, organism-based. Summed up:
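Purified HSV-1 F1 virions were treated with 100 μM EGCG for 2 h, fixed in glutaraldehyde/paraformaldehyde and LR White-embedded without osmium. Nickel-grid sections were blocked with BSA and goat serum, then labelled overnight with anti-gB or anti-gD monoclonal (1:15) and 15 nm colloidal gold. Labelled versus unlabelled particles were counted in 10 fields of 100 particles; mean ± SD.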

As a reminder, the IC99 is the concentration needed for an effect of 99%. Regarding `O=C(O[C@@H]1Cc2c(O)cc(O)cc2O[C@@H]1c1cc(O)c(O)c(O)c1)c1cc(O)c(O)c(O)c1` [EPIGALOCATECHIN GALLATE], the outcome in the assay with Human alphaherpesvirus 1 [1], with Human alphaherpesvirus 1 [11], in the assay with Human alphaherpesvirus 1 [15], in the assay with Human alphaherpesvirus 1 [16] and in the assay with Human alphaherpesvirus 1 [24] was Active. Besides, the FC with Human alphaherpesvirus 2 [2] is reported as above 4; with Human alphaherpesvirus 1 [4], 2; in the assay on Human alphaherpesvirus 1 [5] it was 2; with Human alphaherpesvirus 1 [6] it was 2; with Human alphaherpesvirus 1 [8] it was 3; in the assay with Human alphaherpesvirus 2 [10] it was above 4. Moreover, the FC in the assay with Human alphaherpesvirus 1 [13] is given as 3; in the assay on Human alphaherpesvirus 2 [14], 4; with Human alphaherpesvirus 2 [18], “>=2”; in the assay with Human alphaherpesvirus 2 [19], 2; in the assay on Human alphaherpesvirus 1 [20] it was 2; with Human alphaherpesvirus 2 [21], above 4. The FC with Human alphaherpesvirus 2 [22] was 3.15; in the assay on Human alphaherpesvirus 2 [23], above 4. Further, the IC99 came to 49.1 µM in the assay with Human alphaherpesvirus 1 [3]; 48.2 µM with Human alphaherpesvirus 1 [7]; 12.5 µM with Human alphaherpesvirus 2 [9]; 45.4 µM with Human alphaherpesvirus 1 [12]; 12.5 µM with Human alphaherpesvirus 2 [17].
